Experimental data: ChEMBL document CHEMBL3124843, “Synthesis, cytostatic, antimicrobial, and anti-HCV activity of 6-substituted 7-(het)aryl-7-deazapurine ribonucleosides” (J Med Chem, 2014)
pEC50, pIC50: −log10 of the molar value. Calls of active or inactive are those of the source. No rule for the calls is given here.

What was measured:
[1] = system: CCRF-CEM; assay: Inhibition of RNA synthesis in human CCRF-CEM cells assessed as BrU-positive cells at IC50 after 24 hrs by propidium iodide staining-based flow cytometric analysis (reference value: 43.3%); format: functional; parameters: scale not given: the % may be the effect or the level left
[2] = system: CCRF-CEM; assay: Cell cycle arrest in human CCRF-CEM cells assessed as accumulation at G1 phase at IC50 after 24 hrs by propidium iodide staining-based flow cytometric analysis (reference value: 41%); format: functional
[3] = Cytotoxicity against human HuH7 cells infected with Hepatitis C virus subtype 2a; format: cell-based, Huh-7
[4] = system: Hepatitis C virus; assay: Antiviral activity against Hepatitis C virus subtype 2a infected in human HuH7 cells; format: functional, organism-based, Hepacivirus hominis; conditions: genotype 2a, Huh-7
[5] = Cytotoxicity against human HuH7 cells infected with Hepatitis C virus subtype 1b; format: cell-based, Huh-7
[6] = system: Hepatitis C virus; assay: Antiviral activity against Hepatitis C virus subtype 1b infected in human HuH7 cells; format: functional, organism-based, Hepacivirus hominis; conditions: genotype 1b, Huh-7
[7] = system: Candida tropicalis; assay: Antifungal activity against Candida tropicalis after 48 hrs; format: functional, organism-based
[8] = system: Pichia kudriavzevii; assay: Antifungal activity against Candida crusei after 48 hrs; format: functional, organism-based
[9] = system: Candida parapsilosis; assay: Antifungal activity against Candida parapsilosis after 48 hrs; format: functional, organism-based
[10] = system: Candida albicans; assay: Antifungal activity against Candida albicans after 48 hrs; format: functional, organism-based
[11] = system: Pseudomonas aeruginosa; assay: Antibacterial activity against multi-resistant Pseudomonas aeruginosa A/16575 after 24 hrs; format: functional, organism-based
[12] = system: Escherichia coli; assay: Antibacterial activity against multi-resistant Escherichia coli C/16702 after 24 hrs; format: functional, organism-based
[13] = system: Staphylococcus haemolyticus; assay: Antibacterial activity against methicillin-resistant Staphylococcus haemolyticus A/16568 after 24 hrs; format: functional, organism-based
[14] = system: Staphylococcus aureus; assay: Antibacterial activity against methicillin-resistant Staphylococcus aureus MRSA 4591 after 24 hrs; format: functional, organism-based
[15] = system: Pseudomonas aeruginosa; assay: Antibacterial activity against Pseudomonas aeruginosa CCM 3955 after 24 hrs; format: functional, organism-based
[16] = system: Escherichia coli; assay: Antibacterial activity against Escherichia coli CCM 3954 after 24 hrs; format: functional, organism-based
[17] = system: Staphylococcus aureus; assay: Antibacterial activity against Staphylococcus aureus CCM 3953 after 24 hrs; format: functional, organism-based
[18] = system: Enterococcus faecalis; assay: Antibacterial activity against Enterococcus faecalis CCM 4224 after 24 hrs; format: functional, organism-based
[19] = Antiproliferative activity against human HeLaS3 cells after 72 hrs by XTT assay; format: functional, cell-based; conditions: HeLa S3, 72 h
In short: (§1)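 Antiproliferative test on HL-60 promyelocytic leukemia and HeLa S3 cervical carcinoma cells growing in liquid suspension.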

[20] = system: HL-60; assay: Antiproliferative activity against human HL60 cells after 72 hrs by XTT assay; format: functional, cell-based; conditions: HL-60, 72 h; in short: as §1
[21] = system: HepG2; assay: Antiproliferative activity against human HepG2 cells after 72 hrs by XTT assay; format: functional, cell-based; conditions: HepG2, 72 h
[22] = system: MRC5; assay: Cytostatic activity against human MRC5 cells after 72 hrs by MTT assay; format: ADME, cell-based; conditions: MRC5, 72 h
In short: (§2)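 IC50 is the concentration that cuts cell growth by 50%, read by quantitative metabolic MTT staining after a 3-day treatment. The resistant sublines were made by raising the concentration of the cytotoxic drug step by step. CEM-DNR-bulk (daunorubicin-selected) stably overexpresses mrp-1. K562-TAX (paclitaxel-selected) expresses only mdr-1. HCT116p53−/− carries null p53 alleles. BJ and MRC-5 are nonmalignant fibroblasts.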

[23] = system: BJ; assay: Cytostatic activity against human BJ cells after 72 hrs by MTT assay; format: ADME, cell-based; in short: as §2
[24] = system: HCT-116; assay: Cytostatic activity against p53-deficient human HCT116 cells after 72 hrs by MTT assay; format: functional, cell-based; conditions: HCT-116, 72 h; in short: as §2
[25] = system: HCT-116; assay: Cytostatic activity against human HCT116 cells after 72 hrs by MTT assay; format: functional, cell-based; conditions: HCT-116, 72 h; in short: as §2
[26] = system: A549; assay: Cytostatic activity against human A549 cells after 72 hrs by MTT assay; format: functional, cell-based; conditions: A549, 72 h; in short: as §2
[27] = system: K562; assay: Cytostatic activity against paclitaxel-resistant human K562 cells after 72 hrs by MTT assay; format: functional, cell-based; conditions: K562, 72 h; in short: as §2
[28] = system: K562; assay: Cytostatic activity against human K562 cells after 72 hrs by MTT assay; format: functional, cell-based; conditions: K562, 72 h; in short: as §2
[29] = Cytostatic activity against human CEM-DNR-bulk cells after 72 hrs by MTT assay; format: functional, cell-based; in short: as §2
[30] = system: CCRF-CEM; assay: Cytostatic activity against human CCRF-CEM cells after 72 hrs by MTT assay; format: functional, cell-based; in short: as §2
[31] = system: CCRF-CEM; assay: Mitotic arrest in human CCRF-CEM cells assessed as pH3Ser10-positive cells at IC50 after 24 hrs by propidium iodide staining-based flow cytometric analysis (reference value: 1.4%); format: functional
[32] = system: CCRF-CEM; assay: Cell cycle arrest in human CCRF-CEM cells assessed as accumulation at sub-G1 phase at IC50 after 24 hrs by propidium iodide staining-based flow cytometric analysis (reference value: 9.6%); format: functional
[33] = system: CCRF-CEM; assay: Inhibition of DNA synthesis in human CCRF-CEM cells assessed as BrdU-positive cells at IC50 after 24 hrs by propidium iodide staining-based flow cytometric analysis (reference value: 50.1%); format: functional; parameters: scale not given: the % may be the effect or the level left
[34] = system: CCRF-CEM; assay: Cell cycle arrest in human CCRF-CEM cells assessed as accumulation at G2/M phase at IC50 after 24 hrs by propidium iodide staining-based flow cytometric analysis (reference value: 14.2%); format: functional
[35] = system: CCRF-CEM; assay: Cell cycle arrest in human CCRF-CEM cells assessed as accumulation at S phase at IC50 after 24 hrs by propidium iodide staining-based flow cytometric analysis (reference value: 44.8%); format: functional

Row | SMILES | Activity [1] | CC50 [3] | pEC50 [4] | CC50 [5] | pEC50 [6] | Activity [7] | Activity [8] | Activity [9] | Activity [10] | Activity [11] | Activity [12] | Activity [13] | Activity [14] | Activity [15] | Activity [16] | Activity [17] | Activity [18] | pIC50 [19] | pIC50 [22] | pIC50 [23] | other results
1 | CN(C)c1ncnc2c1c(-c1ccco1)cn2[C@@H]1O[C@H](CO)[C@@H](O)[C@H]1O | 0.4% | > 44 µM | 5.87 | > 44 µM | 5.83 | inactive | inactive | inactive | inactive | inactive | inactive | inactive | inactive | inactive | inactive | inactive | inactive | 5.92 | < 4.00 | < 4.00 | Activity [2]: 31%; pIC50 [20]: 6.66; pIC50 [21]: < 4.82; pIC50 [24]: 6.49; pIC50 [25]: 6.60; pIC50 [26]: 5.34; pIC50 [27]: 5.89; pIC50 [28]: 6.82; pIC50 [29]: 5.50; pIC50 [30]: 5.54; Activity [31]: 1.5%
2 | CN(C)c1ncnc2c1c(I)cn2[C@@H]1O[C@H](CO)[C@@H](O)[C@H]1O | 4.8% | > 44 µM | < 4.36 | > 44 µM | 6.16 | inactive | inactive | inactive | inactive | inactive | inactive | inactive | inactive | inactive | inactive | inactive | inactive | 6.72 | 4.04 | 4.34 | Activity [32]: 9.4%; pIC50 [20]: 7.30; pIC50 [21]: 4.86; pIC50 [24]: 6.92; pIC50 [25]: 7.05; pIC50 [26]: 6.47; pIC50 [27]: 7.30; pIC50 [28]: 7.15; pIC50 [29]: 7.00; pIC50 [30]: 5.80; Activity [31]: 1.3%
3 | C#Cc1cn([C@@H]2O[C@H](CO)[C@@H](O)[C@H]2O)c2ncnc(N(C)C)c12 | 8.6% | > 44 µM | 7.00 | > 44 µM | 7.15 | inactive | inactive | inactive | inactive | inactive | inactive | inactive | inactive | inactive | inactive | inactive | inactive | 6.09 | 4.44 | 6.39 | Activity [32]: 8.9%; pIC50 [20]: 6.54; pIC50 [21]: 5.88; pIC50 [24]: 6.54; pIC50 [25]: 6.74; pIC50 [26]: 6.41; pIC50 [27]: 6.59; pIC50 [28]: 6.96; pIC50 [29]: 6.62; pIC50 [30]: 7.05; Activity [31]: 1.3%
4 | CSc1ncnc2c1c(-c1ccco1)cn2[C@@H]1O[C@H](CO)[C@@H](O)[C@H]1O | 5% | > 44 µM | 7.30 | 38.6 µM | 7.15 | inactive | inactive | inactive | inactive | inactive | inactive | inactive | inactive | inactive | inactive | inactive | inactive | 6.27 | 4.13 | 6.59 | Activity [32]: 7.9%; pIC50 [20]: 6.92; pIC50 [21]: 6.66; pIC50 [24]: 8.00; pIC50 [25]: 7.70; pIC50 [26]: 7.30; pIC50 [27]: 6.68; pIC50 [28]: 7.40; pIC50 [29]: 6.64; pIC50 [30]: 7.30; Activity [31]: 0.7%
5 | Nc1ncnc2c1c(-c1cccs1)cn2[C@@H]1O[C@H](CO)[C@@H](O)[C@H]1O | 15.2% | > 44 µM | < 4.36 | > 44 µM | < 4.36 | inactive | inactive | inactive | inactive | inactive | inactive | inactive | inactive | inactive | inactive | inactive | inactive | 7.70 | 4.40 | 4.18 | Activity [33]: 52.4%; Activity [34]: 10.1%; Activity [35]: 39.2%; Activity [2]: 50.6%; Activity [32]: 18.6%; pIC50 [25]: 8.00; pIC50 [26]: 7.40; pIC50 [27]: 7.70; pIC50 [28]: 7.52; pIC50 [29]: 6.77; pIC50 [30]: 7.70; Activity [31]: 1.4%
6 | COc1ncnc2c1c(-c1cccs1)cn2[C@@H]1O[C@H](CO)[C@@H](O)[C@H]1O | 0.1% | > 44 µM | < 4.36 | > 44 µM | 5.97 | inactive | inactive | inactive | inactive | inactive | inactive | inactive | inactive | inactive | inactive | inactive | inactive | 5.75 | 4.36 | 4.20 | Activity [34]: 9.8%; Activity [32]: 7.5%; pIC50 [20]: 7.10; pIC50 [21]: 4.86; pIC50 [24]: 6.36; pIC50 [25]: 7.10; pIC50 [26]: 5.31; pIC50 [27]: 5.21; pIC50 [28]: 7.15; pIC50 [29]: 4.92; pIC50 [30]: 7.05; Activity [31]: 1.1%
7 | COc1ncnc2c1c(I)cn2[C@@H]1O[C@H](CO)[C@@H](O)[C@H]1O | 0.2% | > 44 µM | < 4.36 | > 44 µM | < 4.36 | inactive | inactive | inactive | inactive | inactive | inactive | inactive | inactive | inactive | inactive | inactive | inactive | 4.84 | 4.20 | 4.04 | Activity [32]: 6%; pIC50 [20]: 5.64; pIC50 [21]: < 4.70; pIC50 [24]: < 4.70; pIC50 [25]: < 4.70; pIC50 [26]: < 4.70; pIC50 [27]: 4.83; pIC50 [28]: < 4.70; pIC50 [29]: < 4.70; pIC50 [30]: 5.94; Activity [31]: 0.9%
